Blank lines part the entries; values can stand above or below the compound they belong to. Calls of active or inactive are those of the source. The calls are words filed in the database; no cut-off is given here.
What was measured:
[1] = biological target: Poly [ADP-ribose] polymerase 1 (Homo sapiens, UniProt P09874); test: Inhibition of recombinant human PARP1 using histone as substrate after 1 hr in presence of biotinylated NAD+ by ELISA
[2] = biological target: Phosphatidylinositol 4,5-bisphosphate 3-kinase catalytic subunit alpha isoform (Homo sapiens, UniProt P42336); test: Inhibition of PI3Kalpha (unknown origin) using PIP2 as substrate measured after 1 hr by ADP-glo plus luminescence assay
Chain of Phosphatidylinositol 4,5-bisphosphate 3-kinase catalytic subunit alpha isoform (P42336 whole entry, canonical isoform): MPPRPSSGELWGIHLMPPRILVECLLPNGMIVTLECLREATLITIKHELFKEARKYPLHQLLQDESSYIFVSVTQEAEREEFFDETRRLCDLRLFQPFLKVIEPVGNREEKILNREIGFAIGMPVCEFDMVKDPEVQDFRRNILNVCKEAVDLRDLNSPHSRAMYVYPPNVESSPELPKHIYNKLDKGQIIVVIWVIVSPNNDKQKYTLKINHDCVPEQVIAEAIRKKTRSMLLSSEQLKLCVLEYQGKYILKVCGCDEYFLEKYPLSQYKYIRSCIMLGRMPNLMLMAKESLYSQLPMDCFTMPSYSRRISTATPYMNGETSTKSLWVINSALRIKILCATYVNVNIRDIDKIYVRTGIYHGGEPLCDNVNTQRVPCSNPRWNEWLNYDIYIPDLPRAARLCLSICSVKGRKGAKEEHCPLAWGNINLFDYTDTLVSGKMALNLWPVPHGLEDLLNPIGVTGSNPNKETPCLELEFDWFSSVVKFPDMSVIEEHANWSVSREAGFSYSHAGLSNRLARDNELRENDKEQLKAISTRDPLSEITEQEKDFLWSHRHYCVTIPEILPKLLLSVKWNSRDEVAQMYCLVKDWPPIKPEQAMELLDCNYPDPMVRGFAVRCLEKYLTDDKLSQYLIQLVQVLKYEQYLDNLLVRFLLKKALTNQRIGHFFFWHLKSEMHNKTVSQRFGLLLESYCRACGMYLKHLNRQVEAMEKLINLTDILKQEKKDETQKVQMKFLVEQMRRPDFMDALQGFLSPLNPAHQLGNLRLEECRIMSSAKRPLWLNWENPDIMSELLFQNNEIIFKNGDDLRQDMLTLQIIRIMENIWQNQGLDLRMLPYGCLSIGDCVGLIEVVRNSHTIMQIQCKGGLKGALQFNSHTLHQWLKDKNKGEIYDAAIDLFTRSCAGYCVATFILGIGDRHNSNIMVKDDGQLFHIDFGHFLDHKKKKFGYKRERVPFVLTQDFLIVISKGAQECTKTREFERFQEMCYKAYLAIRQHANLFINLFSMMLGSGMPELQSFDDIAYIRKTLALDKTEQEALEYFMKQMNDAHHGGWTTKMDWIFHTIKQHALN

HCT-116 = test: Antiproliferative activity against human HCT116 cells measured after 7 days by Celltiter-glo assay; assay type: functional, cell-based; conditions: HCT-116, 168 h
Outline: (§1)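 Cells maintained in RPMI1640 with 10% FBS at 37 °C, 5% CO2. Seeded the day before dosing, grown 12 h, then exposed to graded compound concentrations for 7 days. CellTiter-Glo reagent added, 10 min at room temperature, luminescence read. Inhibition % = (1-(RLU compound - RLU blank)/(RLU DMSO - RLU blank))×100. IC50 from nonlinear regression, normalized dose-response fit.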

MDA-MB-231 = test: Antiproliferative activity against human MDA-MB-231 cells measured after 7 days by Celltiter-glo assay; assay type: functional, cell-based; conditions: MDA-MB-231, 168 h; outline: as §1
A549 = test: Antiproliferative activity against human A549 cells measured after 7 days by Celltiter-glo assay; assay type: functional, cell-based; conditions: A549, 168 h; outline: as §1
DU-145 = test: Antiproliferative activity against human DU145 cells measured after 7 days by Celltiter-glo assay; assay type: functional, cell-based; conditions: DU-145, 168 h; outline: as §1
HCC1937 = test: Antiproliferative activity against human HCC1937 cells measured after 7 days by Celltiter-glo assay; assay type: functional, cell-based; conditions: HCC1937, 168 h; outline: as §1
Ramos = test: Antiproliferative activity against human Ramos cells measured after 7 days by Celltiter-glo assay; assay type: functional, cell-based; conditions: 168 h; outline: as §1
MDA-MB-468 [3] = conditions: Homo sapiens, 2 uM
MDA-MB-468 [4] = test: Antiproliferative activity against human MDA-MB-468 cells measured after 7 days by Celltiter-glo assay; assay type: functional, cell-based; conditions: MDA-MB-468, 168 h; outline: as §1
A2780 = test: Antiproliferative activity against human A2780 cells measured after 7 days by Celltiter-glo assay; assay type: functional, cell-based; conditions: A2780, 168 h; outline: as §1
MDA-MB-468 [5] = test: Induction of apoptosis in human MDA-MB-468 cells assessed as viable cells at 2 uM measured after 72 hrs by Annexin V-FITC/propidium iodide staining based flow cytometry (reference value: 95.2%); assay type: functional
Jurkat = test: Antiproliferative activity against human Jurkat cells measured after 7 days by Celltiter-glo assay; assay type: functional, cell-based; conditions: 168 h; outline: as §1
CAKI-1 = test: Antiproliferative activity against human CAKI-1 cells measured after 7 days by Celltiter-glo assay; assay type: functional, cell-based; conditions: CAKI-1, 168 h; outline: as §1
MDA-MB-468 [6] = conditions: Homo sapiens, 2 uM; remark: listed apart in the source
SW-620 = test: Antiproliferative activity against human SW620 cells measured after 7 days by Celltiter-glo assay; assay type: functional, cell-based; conditions: SW-620, 168 h; outline: as §1
MDA-MB-468 [7] = test: Induction of DNA damage in human MDA-MB-468 cells at 2 uM measured after 72 hrs by comet assay; assay type: functional, cell-based
Outline: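 MDA-MB-468 cells treated for 72 h, harvested and run in a neutral comet assay. Ethidium bromide staining after electrophoresis. About 200 cell images per group analysed with CASP. DNA damage scored as tail intensity (percentage DNA in tail) and olive tail moment. Mean ± SD of three independent experiments.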

MDA-MB-468 [8] = conditions: Homo sapiens, 2 uM; remark: listed apart in the source
BXPC-3 = test: Antiproliferative activity against human BxPC3 cells measured after 7 days by Celltiter-glo assay; assay type: functional, cell-based; conditions: BXPC-3, 168 h; outline: as §1

Chain of Poly [ADP-ribose] polymerase 1 (P09874 whole entry, canonical isoform): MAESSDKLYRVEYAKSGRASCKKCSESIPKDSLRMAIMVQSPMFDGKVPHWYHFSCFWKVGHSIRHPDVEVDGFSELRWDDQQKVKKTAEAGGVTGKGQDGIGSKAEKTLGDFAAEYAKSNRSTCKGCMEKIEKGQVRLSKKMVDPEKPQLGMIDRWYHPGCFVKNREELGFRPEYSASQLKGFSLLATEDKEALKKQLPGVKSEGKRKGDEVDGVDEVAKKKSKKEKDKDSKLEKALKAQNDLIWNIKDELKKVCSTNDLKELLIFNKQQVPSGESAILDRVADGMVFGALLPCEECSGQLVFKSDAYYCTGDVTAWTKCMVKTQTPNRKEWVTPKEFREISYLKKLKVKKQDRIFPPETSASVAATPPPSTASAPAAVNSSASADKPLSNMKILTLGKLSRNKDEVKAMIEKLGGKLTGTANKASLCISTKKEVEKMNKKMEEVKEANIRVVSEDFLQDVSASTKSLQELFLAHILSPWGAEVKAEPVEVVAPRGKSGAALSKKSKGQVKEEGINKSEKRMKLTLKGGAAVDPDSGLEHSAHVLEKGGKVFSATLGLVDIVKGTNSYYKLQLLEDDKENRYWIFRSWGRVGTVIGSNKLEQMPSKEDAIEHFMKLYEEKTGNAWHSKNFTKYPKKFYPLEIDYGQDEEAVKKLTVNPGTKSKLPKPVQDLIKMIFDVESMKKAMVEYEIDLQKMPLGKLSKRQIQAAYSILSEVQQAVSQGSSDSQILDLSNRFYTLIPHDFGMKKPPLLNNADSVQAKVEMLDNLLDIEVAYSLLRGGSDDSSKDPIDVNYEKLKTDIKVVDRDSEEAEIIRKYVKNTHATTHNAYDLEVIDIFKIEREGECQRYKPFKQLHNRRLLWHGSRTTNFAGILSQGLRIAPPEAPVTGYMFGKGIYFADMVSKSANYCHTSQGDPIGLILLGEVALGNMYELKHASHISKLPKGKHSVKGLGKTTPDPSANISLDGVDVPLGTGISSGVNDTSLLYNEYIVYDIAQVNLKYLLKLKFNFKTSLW

IC50 [1]: 0.437 nM | IC50 [2]: 347 nM
Compound: O=C(c1cc(Cc2n[nH]c(=O)c3ccccc23)ccc1F)N1CCN(c2nc(-c3cccc4[nH]ncc34)nc(N3CCOCC3)n2)CC1

IC50 (HCT-116): 3020 nM | IC50 (MDA-MB-231): 18200 nM | IC50 (A549): 5370 nM | IC50 (DU-145): 6310 nM | IC50 (HCC1937): 4570 nM | IC50 (Ramos): 3980 nM | IC50 (MDA-MB-468 [4]): 13800 nM | IC50 (A2780): 741 nM | IC50 (Jurkat): 1700 nM | IC50 (SW-620): 10200 nM | IC50 (BXPC-3): 11700 nM
Compound: O=C(c1cc(Cc2n[nH]c(=O)c3ccccc23)ccc1F)N1CCN(C(=O)C2CC2)CC1 [OLAPARIB]
inhibition (MDA-MB-468 [3]): Active | Activity (MDA-MB-468 [5]): 91.5% | IC50 (CAKI-1): 7080 nM | inhibition (MDA-MB-468 [6]): Active | Activity (MDA-MB-468 [7]): Active | inhibition (MDA-MB-468 [8]): Active

IC50 [1]: 0.832 nM | IC50 [2]: 562 nM
Compound: Nc1ccc(-c2nc(N3CCOCC3)nc(N3CCN(C(=O)c4cc(Cc5n[nH]c(=O)c6ccccc56)ccc4F)CC3)n2)cc1F

IC50 [1]: 0.692 nM | IC50 [2]: 692 nM
Compound: O=C(c1cc(Cc2n[nH]c(=O)c3ccccc23)ccc1F)N1CCN(c2nc(-c3ccc4[nH]ccc4c3)nc(N3CCOCC3)n2)CC1

IC50 [1]: 15.5 nM | IC50 [2]: 324 nM
Compound: Nc1cc(C(F)(F)F)c(-c2cc(N3CCN(C(=O)c4cc(Cc5n[nH]c(=O)c6ccccc56)ccc4F)CC3)nc(N3CCOCC3)n2)cn1

IC50 [1]: 7.94 nM | IC50 [2]: 30.2 nM
Compound: Nc1ccc(-c2nc3c(c(N4CCOCC4)n2)CCN(C(=O)c2cc(Cc4n[nH]c(=O)c5ccccc45)ccc2F)C3)cn1

IC50 [1]: 1.07 nM | IC50 [2]: 132 nM
Compound: Nc1ccc(-c2nc(N3CCOCC3)nc(N3CCN(C(=O)c4cc(Cc5n[nH]c(=O)c6ccccc56)ccc4F)CC3)n2)cn1

IC50 [1]: 0.676 nM | IC50 [2]: > 10000 nM
Compound: O=C(c1cc(Cc2n[nH]c(=O)c3ccccc23)ccc1F)N1CCN(c2nc(-c3ccc4cn[nH]c4c3)nc(N3CCOCC3)n2)CC1

IC50 [1]: 1.1 nM | IC50 [2]: 2290 nM
Compound: Nc1cc(-c2nc(N3CCOCC3)nc(N3CCN(C(=O)c4cc(Cc5n[nH]c(=O)c6ccccc56)ccc4F)CC3)n2)ccc1F
